Assay results from ChEMBL document CHEMBL5036380, “New Highly Potent NLRP3 Inhibitors: Furanochalcone Velutone F Analogues” (ACS Med Chem Lett, 2022).
Activity calls are given as the source filed them. The rule behind the calls is not given here.

What follows are compounds tested on THP-1 (assay: Antiinflammatory activity in human THP-1 cells assessed as inhibition of LPS-induced IL-1beta secretion in LPS stimulation for 3 hrs followed by pretreatment for 40 min before induced with nigericin for 40 min measured by ELISA). Settings: time 80 min; 1.333 h.
Type: functional
Procedure, shortened: (§1)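 THP-1 cells (2 × 10^5 cells/mL) differentiated with PMA (100 ng/mL) for 24 h. Next day, primed with LPS (1 μg/mL) for 3 h, then compound for 40 min, then nigericin (10 μM) for 40 min. IL-1β in supernatant measured by ELISA; % inhibition as mean ± SD of three independent experiments. The single-concentration screen used 2 μM.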

Compound	Activity
COc1cc(-c2ccccc2NS(C)(=O)=O)c(OC)cc1/C=C/C(=O)c1ccc(F)cc1	0.407 µM
COc1c(/C=C/C(=O)c2ccc(F)cc2)cc(OC)c2occc12	0.656 µM
COc1cc(-c2ccccc2S(C)(=O)=O)c(OC)cc1/C=C/C(=O)c1ccc(F)cc1	0.325 µM

The compounds below were run on THP-1 (assay: Cytotoxicity against human THP-1 cells assessed as reduction in cell viability at 0.05 to 6.4 uM measured after 90 mins by CCK8 assay). Settings: thp-1, 1.5 h, dose 0.05-6.4 µM.
Type: cell-based
Procedure, shortened: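 THP-1 cells preincubated with compound (0.05–6.4 μM) for 1.5 h; viability read by CCK8 assay.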

Compound	Activity
COc1cc(-c2ccccc2NS(C)(=O)=O)c(OC)cc1/C=C/C(=O)c1ccc(F)cc1	Non-Toxic
COc1c(/C=C/C(=O)c2ccc(F)cc2)cc(OC)c2occc12	Non-Toxic
COc1cc(-c2ccccc2S(C)(=O)=O)c(OC)cc1/C=C/C(=O)c1ccc(F)cc1	Non-Toxic

Each compound was assayed on Spleen (assay: Downregulation of IL-1beta level in spleen of LPS treated C57BL/6J mouse at 10 mg/kg, iv measured after 6 hrs by ELISA). Settings: not given.

Compound	Activity
COc1c(/C=C/C(=O)c2ccccc2)cc(OC)c2occc12	Active

These compounds were tested on THP-1 (assay: Antiinflammatory activity in human THP-1 cells assessed as inhibition of LPS-induced IL-1beta secretion in LPS stimulation for 3 hrs followed by pretreatment at 2uM for 40 min before induced with nigericin for 40 min measured by ELISA). Settings: THP-1, 1.333 h, time 80 min.
Type: functional
Procedure, shortened: as §1

Compound	inhibition at 2 µM
COc1cc(-c2ccoc2)c(OC)cc1/C=C/C(=O)c1ccc(F)cc1	38.5%
COc1c(/C=C/C(=O)c2ccc3ccccc3n2)cc(OC)c2occc12	32.1%
COc1ccc(OC)c(/C=C/C(=O)c2ccc(F)cc2)c1	91.1%
COc1cc(NS(=O)(=O)C2CC2)c(OC)cc1/C=C/C(=O)c1ccc(F)cc1	24.8%
COc1cc(-c2ccccc2NS(C)(=O)=O)c(OC)cc1/C=C/C(=O)c1ccc(F)cc1	101%
COc1c(/C=C/C(=O)c2cccc(-c3ccccc3)n2)cc(OC)c2occc12	15.9%
COc1c(/C=C/C(=O)c2cccc(C)c2)cc(OC)c2occc12	75%
COc1c(C(=O)/C=C/c2ccccc2)cc(OC)c2occc12	15.5%
COc1c(/C=C/C(=O)c2ccc[nH]2)cc(OC)c2occc12	10.3%
COc1cc(/C=C/C(=O)c2ccc(F)cc2)c(OC)cc1C	80.6%
COc1c(/C=C/C(=O)c2ccccc2F)cc(OC)c2occc12	50.4%
COc1c(/C=C/C(=O)c2ccc(C(F)(F)F)cc2)cc(OC)c2occc12	50%
COc1c(/C=C/C(=O)c2cccc(C(F)(F)F)n2)cc(OC)c2occc12	32.4%
COc1c(/C=C/C(=O)c2ccc(Cl)cn2)cc(OC)c2occc12	20.3%
COc1c(/C=C/C(=O)Nc2ccccc2)cc(OC)c2occc12	7.4%
COc1c(/C=C/C(=O)c2ccccc2)cc(OC)c2occc12	50.8%
COc1c(/C=C/C(=O)O)cc(OC)c2occc12	5.2%
COc1c(/C=C/C(=O)c2ccc(F)cc2)cc(OC)c2occc12	88.2%

Compound	inhibition at 2 µM
COc1c(/C=C/C(=O)c2ccc(C#N)cc2)cc(OC)c2occc12	27.6%
COc1c(/C=C/C(=O)c2ccccn2)cc(OC)c2occc12	56.9%
COc1c(CCC(=O)c2cccc(Br)n2)cc(OC)c2occc12	10.7%
COc1c(/C=C/C(=O)c2cccc(N)c2)cc(OC)c2occc12	58.8%
COc1c(/C=C/C(=O)c2cccc(O)c2)cc(OC)c2occc12	60.5%
COc1c(/C=C/C(=O)c2cccc(-c3cccs3)n2)cc(OC)c2occc12	15.9%
CC(C)(O)c1coc(S(=O)(=O)NC(=O)Nc2c3c(cc4c2CCC4)CCC3)c1	106%
COc1cc(C(=O)/C=C/c2cc(OC)c3occc3c2OC)cc(OC)c1OC	42%
COc1c(/C=C/C(=O)c2ccco2)cc(OC)c2occc12	32.8%
COc1c(/C=C/C(=O)c2cccc(C(F)(F)F)c2)cc(OC)c2occc12	64.7%
COc1c(/C=C/C(=O)c2cccc(F)c2)cc(OC)c2occc12	51.4%
C=CC(=O)N(Cc1cc(OC)c2occc2c1OC)c1ccc(F)cc1	15%
C=CC(=O)N(Cc1cc(OC)c2occc2c1OC)c1ccccc1	31.8%
COc1c(/C=C/C(=O)C2CC2)cc(OC)c2occc12	8.7%
COc1c(/C=C/C(=O)c2cccc(Br)n2)cc(OC)c2occc12	67.7%
COc1c(/C=C/C(=O)c2ccccc2N)cc(OC)c2occc12	19.8%
COc1c(/C=C/C(=O)c2ccc(Br)cc2)cc(OC)c2occc12	50.1%
COc1cc(-c2ccccc2S(C)(=O)=O)c(OC)cc1/C=C/C(=O)c1ccc(F)cc1	102%

Same assay, conditions: time 80.0 min

Compound	inhibition
COc1c(/C=C/C(=O)Nc2cccc(Br)n2)cc(OC)c2occc12	inactive
COc1cc(/C=C/C(=O)c2ccc(F)cc2)c(OC)cc1C=C(C)C	inactive
COc1c(CCC(=O)c2ccccc2)cc(OC)c2occc12	inactive
COc1c(CCC(=O)c2ccc(F)cc2)cc(OC)c2occc12	inactive
COc1cc(-c2ccccc2C)c(OC)cc1/C=C/C(=O)c1ccc(F)cc1	inactive
COc1c(/C=C/C(=O)Nc2ccc(F)cc2)cc(OC)c2occc12	inactive
COc1cncc(-c2cc(OC)c(/C=C/C(=O)c3ccc(F)cc3)cc2OC)c1	inactive
C=CC(=O)N(Cc1cc(OC)c2occc2c1OC)c1cccc(Br)n1	inactive
COc1c(/C=C/C(=O)Nc2cccc(C(F)(F)F)c2)cc(OC)c2occc12	inactive
COc1cc(-c2cccc(Cl)c2)c(OC)cc1/C=C/C(=O)c1ccc(F)cc1	inactive
COc1cc(-c2cn[nH]c2)c(OC)cc1/C=C/C(=O)c1ccc(F)cc1	inactive
C=CC(=O)N(Cc1cc(OC)c2occc2c1OC)c1cccc(C(F)(F)F)c1	inactive
COc1c(CCC(=O)c2cccc(C(F)(F)F)c2)cc(OC)c2occc12	inactive
COc1cc(-c2cc(F)cc(F)c2)c(OC)cc1/C=C/C(=O)c1ccc(F)cc1	inactive
COc1cc(NS(C)(=O)=O)c(OC)cc1/C=C/C(=O)c1ccc(F)cc1	inactive
COc1c(/C=C/C(=O)c2ccc(N)cc2)cc(OC)c2occc12	inactive
COc1cc(-c2ccsc2)c(OC)cc1/C=C/C(=O)c1ccc(F)cc1	inactive
